ASAP1 inh: blocks human ASAP1-stimulated Arf1 GTP hydrolysis. Q9ULH1. GDP FP detection. inhibition, % at 16.5 µM. 0.19% of 360,000 active; in the data active = inhibition above about 25%
Target sequence (Q9ULH1 325-724 limits assumed): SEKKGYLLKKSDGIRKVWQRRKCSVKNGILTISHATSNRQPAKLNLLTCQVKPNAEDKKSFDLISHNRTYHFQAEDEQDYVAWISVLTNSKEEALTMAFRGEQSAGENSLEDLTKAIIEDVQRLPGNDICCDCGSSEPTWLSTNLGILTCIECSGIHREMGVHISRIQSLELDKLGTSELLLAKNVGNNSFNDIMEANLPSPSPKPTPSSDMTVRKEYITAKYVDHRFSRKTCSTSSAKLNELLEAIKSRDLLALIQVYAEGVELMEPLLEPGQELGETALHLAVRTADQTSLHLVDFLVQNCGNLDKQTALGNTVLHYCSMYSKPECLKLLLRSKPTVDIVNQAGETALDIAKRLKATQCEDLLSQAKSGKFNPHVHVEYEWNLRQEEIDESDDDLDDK
esBAF inh: SWI/SNF esBAF complex inhibition; 2% of 350,000 active; reporter increase, % at 12.5 µM; AID 602393; mouse ES cells, Bmi1-luciferase knock-in reporter, 24 h; 100% = twice the neutral-well signal; in the data active = activation above about 40%;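 note: a rise in the Bmi1 reporter signal indicates esBAF inhibition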
ARFGAP1 inhibitor: inhibitors of rat ARFGAP1; inhibition, % at 16.5 µM; 0.26% of 360,000 active; Arfgap1-stimulated ARF1 GTP hydrolysis, GDP FP detection; Q62848;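 active = inhibition above a per-plate limit, mean inhibition of low control wells plus 3 SD, cut at about 25% in these data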
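Material: rat Arfgap1 catalytic domain, aa 1-136; also added: human ARF1(Δ1-17)-GTP substrate; compound dosing: one concentration, 16.5 µM, DMSO 1.26%; incubation: GTP hydrolysis reaction 2 h at 25 °C; measured by: Tracer-displacement fluorescence polarization with EDTA stop, 620/688 nm; evaluation: % inhibition from polarization; repeats: one replicate per compound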
SMARCA2 activ: increases SMARCA2 function in MMTV reporter cells; 1% of 370,000 active; MG213 cells, MMTV-luciferase reporter, dexamethasone, overnight; AID 652017; activation, % at 9.1 µM; in the data active = activation above about 7.8%
Each line names hits and unclear results; the compound was inactive in the other large screens. Most compounds without a hit are left out; they make up all but 2.6% or so of the library.

CCOc1ccc(/C=N/n2cc(-c3ccccc3)[nH]c2=S)cc1	esBAF inh 45
C[C@@H]1CN([C@H](C)CO)C(=O)c2cc(NS(C)(=O)=O)ccc2O[C@@H]1CN(C)C(=O)NC1CCCCC1	none (no result: ASAP1 inh, ARFGAP1 inhibitor, SMARCA2 activ)
COc1cccc(NC(=O)c2ccc(NC(=O)C(C)(C)C)cc2)c1	esBAF inh 65.6
Nc1ccccc1C(=O)NCc1ccc(F)cc1	none
O=c1c2ccccc2c(-c2ccccc2)nn1Cc1c(Cl)cccc1Cl	none
Cc1cc(C)c2nc(SCC#N)cc(C)c2c1	none
COc1cccc(NC(=O)Nc2ccc(C(C)(C)C)cc2)c1	esBAF inh 57.3
CCN(CC)S(=O)(=O)c1ccc(N2CCOCC2)c(NC(=O)COc2ccccc2C#N)c1	ASAP1 inh 37.2
Cc1nc(C(=O)Nc2ccccc2)sc1C1(C)CC(c2cccnc2)=NO1 (configuration not stated)	esBAF inh 45.9
COc1cccc(-c2ccc([C@H]3[C@H](C#N)N(C(=O)Cc4ccccc4)[C@H]3CO)cc2)c1	none (no result: ASAP1 inh, ARFGAP1 inhibitor, SMARCA2 activ)
CC(C)c1ccc(NC(=O)c2ccc(Br)o2)cc1	none (no result: esBAF inh)
O=C(NCc1ccco1)c1sc2ccccc2c1Cl	esBAF inh 49
Cc1ccc(SCc2cn3cccnc3n2)cc1	esBAF inh 46
CC1(C)CC(=O)C=C(c2n[nH]nc2-c2ccccc2)C1	none
N#C/C(=N\Nc1ccc(Cl)cc1)C(=O)c1ccccc1	none
CCCN1C(=O)/C(=C2\SC(N3CCCCC3)=NC2=O)c2ccccc21	esBAF inh 74
Cc1ccc(C2=NN(C(=S)Nc3ccccc3)C(c3ccco3)C2)cc1 (configuration not stated)	esBAF inh 79.8
CCCc1cc(C(=O)Nc2ccc(F)cc2F)no1	esBAF inh 68
CNC(=O)c1c(NC(=O)c2nc3ccccc3s2)sc2c1CCC2	esBAF inh 75 (no result: ASAP1 inh, ARFGAP1 inhibitor, SMARCA2 activ)
O=C(C[C@@H]1CC[C@@H]2[C@H](COC[C@H](O)CN2Cc2ccc(Cl)cc2)O1)NCc1ccccc1Cl	none (no result: ASAP1 inh, ARFGAP1 inhibitor, SMARCA2 activ)
O=C(NCc1ccccn1)c1cccc([N+](=O)[O-])c1	none
COCCNC(=O)c1ccc2c3n(nc2c1)-c1ccc(Cl)cc1CO3	esBAF inh 63
CCCC(=O)Nc1ccc2c(c1)OC[C@@H](C)N(Cc1ccc(F)cc1)C[C@H](C)[C@@H](OC)CN(C)C2=O	none (no result: ASAP1 inh, ARFGAP1 inhibitor, SMARCA2 activ)
COC(=O)c1ccc(NC(=O)C(=O)NCC2CCCO2)cc1 (configuration not stated)	esBAF inh 45.2
Nc1ccc2nn(-c3ccccc3)nc2c1	esBAF inh 57.5
COc1ccc(Cn2ccc3ccc(-c4ccc5ccn(Cc6ccccc6F)c5c4)cc32)cc1	none (no result: ASAP1 inh, esBAF inh, ARFGAP1 inhibitor)
C[C@@H]1CN([C@H](C)CO)C(=O)c2cc(NC(=O)Nc3ccc4c(c3)OCO4)ccc2O[C@@H](C)CCCCO[C@H]1CN(C)S(C)(=O)=O	none (no result: ASAP1 inh, ARFGAP1 inhibitor, SMARCA2 activ)
COc1ccc(C(=O)Nc2cccc3c2CCCC3)cc1	esBAF inh 48
Nc1ccc(C(=O)OCc2nc3cc4ccccc4cc3[nH]2)cc1	none (no result: esBAF inh)
CNC[C@H]1Oc2ccc(NC(=O)CCC(F)(F)F)cc2C(=O)N([C@@H](C)CO)C[C@@H]1C	none (no result: ASAP1 inh, ARFGAP1 inhibitor, SMARCA2 activ)
CCOC(=O)c1cn2nc(Oc3ccc(OC)cc3)ccc2n1	none
Cc1nc2ccc(NC(=O)c3sccc3C)cc2s1	esBAF inh 46.0
Cc1noc(C)c1NC(=O)Nc1ccc2c(c1)C(=O)N([C@H](C)CO)C[C@H](C)[C@@H](CN(C)C(=O)NC1CCCCC1)OCCCC[C@@H](C)O2	none (no result: ASAP1 inh, ARFGAP1 inhibitor, SMARCA2 activ)
COc1ccc(C2CC(c3ccc(Cl)cc3)=NN2c2ccc(S(N)(=O)=O)cc2)cc1 (configuration not stated)	none
Cc1noc(C)c1NC(=O)Nc1ccc2c(c1)C(=O)N([C@H](C)CO)C[C@@H](C)[C@H](CN(C)Cc1ccc(Cl)c(Cl)c1)OCCCC[C@@H](C)O2	none (no result: ASAP1 inh, ARFGAP1 inhibitor, SMARCA2 activ)
C[C@H](CO)N1C[C@H](C)[C@H](CN(C)C(=O)c2cccnc2)Oc2ncc(-c3ccc(C#N)cc3)cc2C1=O	none (no result: ASAP1 inh, ARFGAP1 inhibitor, SMARCA2 activ)
O=C(/C=C/c1ccc(OC(F)F)cc1)Nc1cccc(S(=O)(=O)NC2=NCCCCC2)c1	esBAF inh 54
O=C(C[C@@H]1CC[C@H]2[C@@H](COC[C@H](O)CN2Cc2cccc(F)c2)O1)NCc1cccc(F)c1	none (no result: ASAP1 inh, ARFGAP1 inhibitor, SMARCA2 activ)
CCCc1cc(C(=O)Nc2ccccc2SC)no1	esBAF inh 51
Cc1noc(C)c1NC(=O)N[C@H]1CC[C@H](CC(=O)NCc2ccc(Cl)c(Cl)c2)O[C@@H]1CO	none (no result: ASAP1 inh, ARFGAP1 inhibitor, SMARCA2 activ)
CS(=O)(=O)Nc1ccc2c(c1)[C@@H]1C[C@@H](CC(=O)NCc3cccnc3)O[C@@H](CO)[C@@H]1O2	none (no result: ASAP1 inh, ARFGAP1 inhibitor, SMARCA2 activ)
Cc1cc(C)nc(NC(=O)NC(=O)c2ccccc2)n1	none
